Published values of several laboratories.
Each line is one published result; the experiments were not run side by side.
Target: Mitogen-activated protein kinase 11 (MAPK11, Homo sapiens, UniProt Q15759)
Method: competition with immobilised ligand

SMILES | assay | setting | remaining binding
O=C(NCCCN1CCOCC1)c1ccc(Nc2nccc(-c3cc4ccccc4s3)n2)cc1 | binding | 1 µM | 98%
CN(C)c1nccc(-c2cnn3ncccc23)n1 | binding | 1 µM | 100%
CCS(=O)(=O)c1cc2cc(C[C@@](O)(CC(C)(C)c3ccc(F)cc3C(N)=O)C(F)(F)F)[nH]c2cn1 | cell-free assay | 1 µM | 100%
N#Cc1ccccc1CSc1nnc2c(n1)[nH]c1ccccc12 | binding | 10 µM | 94%
O=C(NCCCN1CCOCC1)c1ccc(Nc2ncc(Cl)c(-c3ccc(Cl)s3)n2)cc1 | binding | 1 µM | 98%
Cc1cnn2ncc(-c3ccnc(N(C)C)n3)c2c1 | binding | 1 µM | 100%
NS(=O)(=O)c1cc(NC(=O)C2(c3ccccc3Cl)CC2)ccc1Oc1cccc(Cl)c1 | cell-free assay | 1 µM | 68%
O=C(Nc1c[nH]nc1C(=O)NC1CCNCC1)c1cc(F)cc(F)c1 | binding | 1 µM | 97%
CC(C)(C)c1ccc(-c2nc(CBr)nn2-c2cccc(O)c2)cc1 | cell-free assay | 10 µM | 99%
COc1ncc2cc3ccccc3nc2c1C#N | cell-free assay | 5 µM | 92%
Cc1cc(C)c(-n2ccn3nc(-c4cccnc4)cc23)cc1NC(=O)c1cc(C#N)cc(S(F)(F)(F)(F)F)c1 | cell-free assay | 0.1 µM | 93.4%
CN(C)c1ncc(F)c(-c2cnn3ncccc23)n1 | binding | 1 µM | 100%
COc1cnc(Nc2cccc(S(N)(=O)=O)c2)nc1N1CCN(c2ccccc2)CC1 | binding | 1 µM | 100%
c1cncc(-c2cccc(Nc3nccc(NC4CCCCC4)n3)c2)c1 | binding | 10 µM | 89%
COc1ccnn2ncc(-c3ccnc(N(C)C)n3)c12 | binding | 1 µM | 92%
C[C@@H]1CN(c2cc(-c3n[nH]c4ccc(OC5(C)CC5)cc34)ncn2)C[C@H](C)O1 | cell-free assay | 0.1 µM | 89%
C[C@@H]1CN(c2ccc3ncc(-c4ccc5[nH]nc(C6CC6)c5c4)n3n2)C[C@H](C)O1 | binding | 0.5 µM | 100%
C[C@@H]1CCN(c2nccc(-c3cnn4ncccc34)n2)C1 | binding | 1 µM | 100%
CSc1cccnc1N1CCN(Cc2nc3ccccc3[nH]2)CC1 | cell-free assay | 1 µM | 100%
COc1cnc(Nc2cccc(S(N)(=O)=O)c2)nc1N1CCN(c2ccccc2)C(=O)C1 | binding | 1 µM | 100%
CCN1CCN(Cc2ccc(C(=O)Nc3ccc(C)c(Oc4ccc5c(c4)CC(=O)N5)c3)cc2C(F)(F)F)CC1 | binding | 1 µM | 7%
CN(C)CC#Cc1ccc(OCCCc2sc(N3CCc4cccc(C(=O)Nc5nc6ccccc6s5)c4C3)nc2C(=O)O)c(F)c1 | cell-free assay | 1 µM | 100%
